Data as given in ChEMBL document CHEMBL1152538, “Synthesis and biological evaluation of asymmetric gramicidin S analogues containing modified D-phenylalanine residues” (Bioorg Med Chem, 2009).
Converted amounts (≈) assume the structure as drawn. *1 amine or outer side, *2 acyl side, *3 side chain or, on linkers, in order; H or OH if unused. Where a SMILES comes first, the peptide text is derived from it. [ ]: non-standard residue; d: D form. The star is where a group is joined. X4 = O=C([C@H](Cc1ccc(N(Cc2ccccc2)Cc2ccccc2)cc1)N[*:1])[*:2]; Phe(4-NO2) = N[C@@H](Cc1ccc([N+](=O)[O-])cc1)C(=O)O; X3 = O=C([C@H](Cc1ccc(NCc2ccccc2)cc1)N[*:1])[*:2]; Diphenylacetyl = O=C(C(c1ccccc1)c1ccccc1)*; X5 = O=C(C(c1ccccc1)(c1ccccc1)c1ccccc1)*; Phe(4-NH2) = Nc1ccc(C[C@H](N)C(=O)O)cc1; X1 = O=C(C1C2CC3CC(C2)CC1C3)*; Isobutyryl = CC(C)C(=O)*; Orn = NCCC[C@H](N)C(=O)O; Propionyl = CCC(=O)*

How the values were obtained:
Enterococcus faecalis = assay: Antibacterial activity against Enterococcus faecalis 1131 after 24 to 96 hrs by well microplate assay; format: functional
Outline: (§1)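 Strains were kept at -70 °C, grown at 30 °C on sheep-blood Columbia agar, and suspended in saline to OD595 0.1, then diluted 10×. Inoculum was added at 2 µL per 100 µL Nutrient Broth with yeast extract (2 g/400 mL). Peptide stocks were 4 g/L in ethanol, diluted to 1000 mg/L in water, then twofold in broth (64–1 mg/L). Plates were held at 30 °C for 24–96 h. MIC was the lowest concentration inhibiting growth.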

Streptococcus mitis [1] = assay: Antibacterial activity against Streptococcus mitis ATCC 33399 after 24 to 96 hrs by well microplate assay; format: functional; outline: as §1
Pseudomonas aeruginosa [2] = assay: Antibacterial activity against Pseudomonas aeruginosa AK1 after 24 to 96 hrs by well microplate assay; format: functional; outline: as §1
Staphylococcus aureus [3] = assay: Antibacterial activity against Staphylococcus aureus 7388 after 24 to 96 hrs by well microplate assay; format: functional; outline: as §1
Streptococcus mitis [4] = assay: Antibacterial activity against Streptococcus mitis BMS after 24 to 96 hrs by well microplate assay; format: functional; outline: as §1
Pseudomonas aeruginosa [5] = assay: Antibacterial activity against Pseudomonas aeruginosa ATCC 19582 after 24 to 96 hrs by well microplate assay; format: functional; outline: as §1
[6] = system: coagulase-negative Staphylococcus; assay: Antibacterial activity against coagulase-negative Staphylococcus CNS 7368 after 24 to 96 hrs by well microplate assay
[7] = Cytotoxicity against human erythrocytes assessed as hemolysis at 1.5 mM after 4 hrs by twofold dilution assay; format: cell-based; conditions: erythrocyte, 1500 µM
Staphylococcus aureus [8] = assay: Antibacterial activity against Staphylococcus aureus 7323 after 24 to 96 hrs by well microplate assay; format: functional; outline: as §1
[9] = system: coagulase-negative Staphylococcus; assay: Antibacterial activity against coagulase-negative Staphylococcus CNS 5277 after 24 to 96 hrs by well microplate assay
[10] = system: coagulase-negative Staphylococcus; assay: Antibacterial activity against coagulase-negative Staphylococcus CNS 5115 after 24 to 96 hrs by well microplate assay
Escherichia coli = assay: Antibacterial activity against Escherichia coli ATCC 25922 after 24 to 96 hrs by well microplate assay; format: functional; outline: as §1

Row | Structure (SMILES) | MIC (Enterococcus faecalis) | MIC (Streptococcus mitis [1]) | MIC (Pseudomonas aeruginosa [2]) | MIC (Staphylococcus aureus [3]) | MIC (Streptococcus mitis [4]) | MIC (Pseudomonas aeruginosa [5]) | MIC [6] | MIC (Staphylococcus aureus [8]) | MIC [9] | MIC [10] | MIC (Escherichia coli) | Activity [7]
1 | CCC(=O)Nc1ccc(C[C@@H]2NC(=O)[C@H](CC(C)C)NC(=O)[C@H](CCCN)NC(=O)[C@H](C(C)C)NC(=O)[C@@H]3CCCN3C(=O)[C@H](Cc3ccccc3)NC(=O)[C@H](CC(C)C)NC(=O)[C@H](CCCN)NC(=O)[C@H](C(C)C)NC(=O)[C@@H]3CCCN3C2=O)cc1 (cyclo(FPV[Orn]L[Phe(4-NH2)](Propionyl)PV[Orn]L)) | 32 µg/mL (≈ 26.4 µM) | 16 µg/mL (≈ 13.2 µM) | > 64 µg/mL | 16 µg/mL (≈ 13.2 µM) | 8 µg/mL (≈ 6.6 µM) | > 64 µg/mL | 8 µg/mL (≈ 6.6 µM) | 32 µg/mL (≈ 26.4 µM) | 8 µg/mL (≈ 6.6 µM) | 16 µg/mL (≈ 13.2 µM) | 64 µg/mL (≈ 52.8 µM) | –
2 | CC(C)C[C@@H]1NC(=O)[C@H](CCCN)NC(=O)[C@H](C(C)C)NC(=O)[C@@H]2CCCN2C(=O)[C@H](Cc2ccccc2)NC(=O)[C@H](CC(C)C)NC(=O)[C@H](CCCN)NC(=O)[C@H](C(C)C)NC(=O)[C@@H]2CCCN2C(=O)[C@H](Cc2ccc(NC(=O)C3C4CC5CC(C4)CC3C5)cc2)NC1=O (some centres not stated) (cyclo(FPV[Orn]L[Phe(4-NH2)](X1)PV[Orn]L)) | 64 µg/mL (≈ 48.5 µM) | 16 µg/mL (≈ 12.1 µM) | > 64 µg/mL | 8 µg/mL (≈ 6.07 µM) | 8 µg/mL (≈ 6.07 µM) | > 64 µg/mL | 8 µg/mL (≈ 6.07 µM) | 8 µg/mL (≈ 6.07 µM) | 16 µg/mL (≈ 12.1 µM) | 8 µg/mL (≈ 6.07 µM) | > 64 µg/mL | Non-toxic
3 | CC(C)C[C@@H]1NC(=O)[C@H](CCCN)NC(=O)[C@H](C(C)C)NC(=O)[C@@H]2CCCN2C(=O)[C@H](Cc2ccccc2)NC(=O)[C@H](CC(C)C)NC(=O)[C@H](CCCN)NC(=O)[C@H](C(C)C)NC(=O)[C@@H]2CCCN2C(=O)[C@H](Cc2ccc(NC(=O)C(c3ccccc3)(c3ccccc3)c3ccccc3)cc2)NC1=O (cyclo(FPV[Orn]L[Phe(4-NH2)](X5)PV[Orn]L)) | > 64 µg/mL | > 64 µg/mL | > 64 µg/mL | > 64 µg/mL | 64 µg/mL (≈ 44.9 µM) | > 64 µg/mL | > 64 µg/mL | > 64 µg/mL | > 64 µg/mL | > 64 µg/mL | > 64 µg/mL | –
4 | CC(C)C[C@@H]1NC(=O)[C@H](CCCN)NC(=O)[C@H](C(C)C)NC(=O)[C@@H]2CCCN2C(=O)[C@H](Cc2ccccc2)NC(=O)[C@H](CC(C)C)NC(=O)[C@H](CCCN)NC(=O)[C@H](C(C)C)NC(=O)[C@@H]2CCCN2C(=O)[C@H](Cc2ccc(NCc3ccccc3)cc2)NC1=O (cyclo(FPV[Orn]L[X3]PV[Orn]L)) | > 64 µg/mL | 64 µg/mL (≈ 51.3 µM) | > 64 µg/mL | 64 µg/mL (≈ 51.3 µM) | 64 µg/mL (≈ 51.3 µM) | > 64 µg/mL | 64 µg/mL (≈ 51.3 µM) | > 64 µg/mL | 64 µg/mL (≈ 51.3 µM) | > 64 µg/mL | > 64 µg/mL | –
5 | CC(C)C[C@@H]1NC(=O)[C@H](CCCN)NC(=O)[C@H](C(C)C)NC(=O)[C@@H]2CCCN2C(=O)[C@H](Cc2ccccc2)NC(=O)[C@H](CC(C)C)NC(=O)[C@H](CCCN)NC(=O)[C@H](C(C)C)NC(=O)[C@@H]2CCCN2C(=O)[C@H](Cc2ccc(N(Cc3ccccc3)Cc3ccccc3)cc2)NC1=O (cyclo(FPV[Orn]L[X4]PV[Orn]L)) | > 64 µg/mL | 64 µg/mL (≈ 47.9 µM) | > 64 µg/mL | > 64 µg/mL | 64 µg/mL (≈ 47.9 µM) | > 64 µg/mL | 64 µg/mL (≈ 47.9 µM) | > 64 µg/mL | 64 µg/mL (≈ 47.9 µM) | > 64 µg/mL | > 64 µg/mL | –

Further lines, with some results ahead:

Row | MIC (Enterococcus faecalis) | MIC (Streptococcus mitis [1]) | MIC (Pseudomonas aeruginosa [2]) | MIC (Staphylococcus aureus [3]) | MIC (Streptococcus mitis [4]) | MIC (Pseudomonas aeruginosa [5]) | MIC [6] | MIC (Staphylococcus aureus [8]) | MIC [9] | MIC [10] | MIC (Escherichia coli) | Structure (SMILES) | Activity [7]
6 | 64 µg/mL (≈ 53.4 µM) | 16 µg/mL (≈ 13.3 µM) | > 64 µg/mL | 16 µg/mL (≈ 13.3 µM) | 8 µg/mL (≈ 6.67 µM) | > 64 µg/mL | 32 µg/mL (≈ 26.7 µM) | 64 µg/mL (≈ 53.4 µM) | 16 µg/mL (≈ 13.3 µM) | 32 µg/mL (≈ 26.7 µM) | 64 µg/mL (≈ 53.4 µM) | CC(=O)Nc1ccc(C[C@@H]2NC(=O)[C@H](CC(C)C)NC(=O)[C@H](CCCN)NC(=O)[C@H](C(C)C)NC(=O)[C@@H]3CCCN3C(=O)[C@H](Cc3ccccc3)NC(=O)[C@H](CC(C)C)NC(=O)[C@H](CCCN)NC(=O)[C@H](C(C)C)NC(=O)[C@@H]3CCCN3C2=O)cc1 (cyclo(FPV[Orn]L[Phe(4-NH2)](Ac)PV[Orn]L)) | Non-toxic
7 | 16 µg/mL (≈ 11.8 µM) | > 64 µg/mL | > 64 µg/mL | 32 µg/mL (≈ 23.7 µM) | 16 µg/mL (≈ 11.8 µM) | > 64 µg/mL | 8 µg/mL (≈ 5.92 µM) | 16 µg/mL (≈ 11.8 µM) | 64 µg/mL (≈ 47.4 µM) | > 64 µg/mL | > 64 µg/mL | CC(C)C[C@@H]1NC(=O)[C@H](CCCN)NC(=O)[C@H](C(C)C)NC(=O)[C@@H]2CCCN2C(=O)[C@H](Cc2ccccc2)NC(=O)[C@H](CC(C)C)NC(=O)[C@H](CCCN)NC(=O)[C@H](C(C)C)NC(=O)[C@@H]2CCCN2C(=O)[C@H](Cc2ccc(NC(=O)C(c3ccccc3)c3ccccc3)cc2)NC1=O (cyclo(FPV[Orn]L[Phe(4-NH2)](Diphenylacetyl)PV[Orn]L)) | –
8 | 16 µg/mL (≈ 13 µM) | 32 µg/mL (≈ 26.1 µM) | > 64 µg/mL | 16 µg/mL (≈ 13 µM) | 8 µg/mL (≈ 6.52 µM) | > 64 µg/mL | 16 µg/mL (≈ 13 µM) | 32 µg/mL (≈ 26.1 µM) | 16 µg/mL (≈ 13 µM) | 16 µg/mL (≈ 13 µM) | 32 µg/mL (≈ 26.1 µM) | CC(C)C[C@@H]1NC(=O)[C@H](CCCN)NC(=O)[C@H](C(C)C)NC(=O)[C@@H]2CCCN2C(=O)[C@H](Cc2ccccc2)NC(=O)[C@H](CC(C)C)NC(=O)[C@H](CCCN)NC(=O)[C@H](C(C)C)NC(=O)[C@@H]2CCCN2C(=O)[C@H](Cc2ccc(NC(=O)C(C)C)cc2)NC1=O (cyclo(FPV[Orn]L[Phe(4-NH2)](Isobutyryl)PV[Orn]L)) | –
9 | 64 µg/mL (≈ 55.3 µM) | 32 µg/mL (≈ 27.7 µM) | > 64 µg/mL | 16 µg/mL (≈ 13.8 µM) | 8 µg/mL (≈ 6.92 µM) | > 64 µg/mL | 16 µg/mL (≈ 13.8 µM) | 32 µg/mL (≈ 27.7 µM) | 16 µg/mL (≈ 13.8 µM) | 32 µg/mL (≈ 27.7 µM) | 64 µg/mL (≈ 55.3 µM) | CC(C)C[C@@H]1NC(=O)[C@H](CCCN)NC(=O)[C@H](C(C)C)NC(=O)[C@@H]2CCCN2C(=O)[C@H](Cc2ccccc2)NC(=O)[C@H](CC(C)C)NC(=O)[C@H](CCCN)NC(=O)[C@H](C(C)C)NC(=O)[C@@H]2CCCN2C(=O)[C@H](Cc2ccc(N)cc2)NC1=O (cyclo(FPV[Orn]L[Phe(4-NH2)]PV[Orn]L)) | –
10 | 32 µg/mL (≈ 27 µM) | 32 µg/mL (≈ 27 µM) | > 64 µg/mL | 16 µg/mL (≈ 13.5 µM) | 32 µg/mL (≈ 27 µM) | > 64 µg/mL | 16 µg/mL (≈ 13.5 µM) | 16 µg/mL (≈ 13.5 µM) | 16 µg/mL (≈ 13.5 µM) | 16 µg/mL (≈ 13.5 µM) | 64 µg/mL (≈ 53.9 µM) | CC(C)C[C@@H]1NC(=O)[C@H](CCCN)NC(=O)[C@H](C(C)C)NC(=O)[C@@H]2CCCN2C(=O)[C@H](Cc2ccccc2)NC(=O)[C@H](CC(C)C)NC(=O)[C@H](CCCN)NC(=O)[C@H](C(C)C)NC(=O)[C@@H]2CCCN2C(=O)[C@H](Cc2ccc([N+](=O)[O-])cc2)NC1=O (cyclo(FPV[Orn]L[Phe(4-NO2)]PV[Orn]L)) | –
